Results reported in ChEMBL document CHEMBL4033670, “Synthesis, characterization, molecular docking and in vitro antimalarial properties of new carboxamides bearing sulphonamide” (Eur J Med Chem, 2017).

Test system: Plasmodium falciparum
Experiment: Antimalarial activity against ring stage chloroquine-resistant Plasmodium falciparum W2 preincubated for 48 hrs measured after 48 hrs in presence of 10% human serum by YOYO-1 dye-based FACS analysis
Type: functional
Method in brief: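 Sorbitol-synchronized ring-stage W2 parasites at 0.1% parasitemia grown 48 h in RPMI-1640 + 10% human serum under 3% O2/6% CO2/91% N2 with inhibitors (from 1000× DMSO stocks), no media change. Fixed 48 h in 1% formaldehyde/PBS pH 7.4 at room temperature. Stained with 1 nM YOYO-1 in 0.1% Triton X-100/PBS. Parasitemia read by flow cytometry.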

Structure (SMILES)	MIC99 [µM]
CCC(C)C(C(=O)Nc1ccc(C(C)=O)cc1)N(C(=O)c1ccccc1)S(=O)(=O)c1ccc([N+](=O)[O-])cc1 (configuration not stated)	0.2
CC(=O)c1ccc(NC(=O)C(CC(C)C)N(C(=O)c2ccccc2)S(=O)(=O)c2ccc(C)cc2)cc1 (configuration not stated)	0.17
CCN(CC)CCCC(C)Nc1ccnc2cc(Cl)ccc12 (configuration not stated) [CHLOROQUINE]	0.06
C=C[C@H]1CN2CC[C@H]1C[C@H]2[C@H](O)c1ccnc2ccc(OC)cc12 [QUININE]	0.83
CC(=O)c1ccc(NC(=O)C(Cc2ccccc2)N(C(=O)c2ccccc2)S(=O)(=O)c2ccccc2)cc1 (configuration not stated)	0.9
CC(=O)c1ccc(NC(=O)C2CC(O)CN2S(=O)(=O)c2ccccc2)cc1 (configuration not stated)	0.16
CC(=O)c1ccc(NC(=O)C2CCCN2S(=O)(=O)c2ccccc2)cc1 (configuration not stated)	0.11
CCC(C)C(C(=O)Nc1ccc(C(C)=O)cc1)N(C(=O)c1ccccc1)S(=O)(=O)c1ccccc1 (configuration not stated)	1.25
CC(=O)c1ccc(NC(=O)CN(C(=O)c2ccccc2)S(=O)(=O)c2ccccc2)cc1	0.97
CC(=O)c1ccc(NC(=O)CN(C(=O)c2ccccc2)S(=O)(=O)c2ccc(C)cc2)cc1	0.72
CC(=O)c1ccc(NC(=O)C(CC(C)C)N(C(=O)c2ccccc2)S(=O)(=O)c2ccccc2)cc1 (configuration not stated)	0.26
CC(=O)c1ccc(NC(=O)C(C(C)C)N(C(=O)c2ccccc2)S(=O)(=O)c2ccccc2)cc1 (configuration not stated)	1.7

Test system: not listed separately
Experiment: Antioxidant activity assessed as inhibition of DPPH radical generation at 5 mg/ml after 20 mins under dark condition by UV-Visible spectrophotometric analysis relative to control
Type: functional
Method in brief: (§1)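 Test compounds were made up in ethanol at 1.0, 2.0, 3.0, 4.0 and 5.0 mg/mL (solution concentrations before mixing). 1 mL of each was shaken with 4 mL of 0.1 mM ethanolic DPPH and kept in the dark at room temperature for 20 min. The decrease in A517 was read against an ethanol baseline. A DPPH blank had no compound. Scavenging % = [(Ac − As)/Ac] × 100.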

Structure (SMILES)	inhibition [%]
CCC(C)C(C(=O)Nc1ccc(C(C)=O)cc1)N(C(=O)c1ccccc1)S(=O)(=O)c1ccc([N+](=O)[O-])cc1 (configuration not stated)	53.2
CC(=O)c1ccc(NC(=O)C(CC(C)C)N(C(=O)c2ccccc2)S(=O)(=O)c2ccc(C)cc2)cc1 (configuration not stated)	71.3
CC(=O)c1ccc(NC(=O)C(Cc2ccccc2)N(C(=O)c2ccccc2)S(=O)(=O)c2ccccc2)cc1 (configuration not stated)	11
CC(=O)c1ccc(NC(=O)C2CC(O)CN2S(=O)(=O)c2ccccc2)cc1 (configuration not stated)	58.7
CC(=O)c1ccc(NC(=O)C2CCCN2S(=O)(=O)c2ccccc2)cc1 (configuration not stated)	35.7
CCC(C)C(C(=O)Nc1ccc(C(C)=O)cc1)N(C(=O)c1ccccc1)S(=O)(=O)c1ccccc1 (configuration not stated)	16.8
CC(=O)c1ccc(NC(=O)CN(C(=O)c2ccccc2)S(=O)(=O)c2ccccc2)cc1	45.4
CC(=O)c1ccc(NC(=O)CN(C(=O)c2ccccc2)S(=O)(=O)c2ccc(C)cc2)cc1	18.7
CC(=O)c1ccc(NC(=O)C(CC(C)C)N(C(=O)c2ccccc2)S(=O)(=O)c2ccccc2)cc1 (configuration not stated)	52.2
CC(=O)c1ccc(NC(=O)C(C(C)C)N(C(=O)c2ccccc2)S(=O)(=O)c2ccccc2)cc1 (configuration not stated)	54.2

Test system: not listed separately
Experiment: Antioxidant activity assessed as inhibition of DPPH radical generation at 2 mg/ml after 20 mins under dark condition by UV-Visible spectrophotometric analysis relative to control
Type: functional
Method in brief: as §1

Structure (SMILES)	inhibition [%]
CCC(C)C(C(=O)Nc1ccc(C(C)=O)cc1)N(C(=O)c1ccccc1)S(=O)(=O)c1ccc([N+](=O)[O-])cc1 (configuration not stated)	31.7
CC(=O)c1ccc(NC(=O)C(CC(C)C)N(C(=O)c2ccccc2)S(=O)(=O)c2ccc(C)cc2)cc1 (configuration not stated)	58.1
CC(=O)c1ccc(NC(=O)C(Cc2ccccc2)N(C(=O)c2ccccc2)S(=O)(=O)c2ccccc2)cc1 (configuration not stated)	4.37
CC(=O)c1ccc(NC(=O)C2CC(O)CN2S(=O)(=O)c2ccccc2)cc1 (configuration not stated)	57
CC(=O)c1ccc(NC(=O)C2CCCN2S(=O)(=O)c2ccccc2)cc1 (configuration not stated)	25.8
CCC(C)C(C(=O)Nc1ccc(C(C)=O)cc1)N(C(=O)c1ccccc1)S(=O)(=O)c1ccccc1 (configuration not stated)	11.3
CC(=O)c1ccc(NC(=O)CN(C(=O)c2ccccc2)S(=O)(=O)c2ccccc2)cc1	40.5
CC(=O)c1ccc(NC(=O)CN(C(=O)c2ccccc2)S(=O)(=O)c2ccc(C)cc2)cc1	18.1
CC(=O)c1ccc(NC(=O)C(CC(C)C)N(C(=O)c2ccccc2)S(=O)(=O)c2ccccc2)cc1 (configuration not stated)	54.2
CC(=O)c1ccc(NC(=O)C(C(C)C)N(C(=O)c2ccccc2)S(=O)(=O)c2ccccc2)cc1 (configuration not stated)	41.3

Test system: not listed separately
Experiment: Antioxidant activity assessed as inhibition of DPPH radical generation at 1 mg/ml after 20 mins under dark condition by UV-Visible spectrophotometric analysis relative to control
Type: functional
Method in brief: as §1

Structure (SMILES)	inhibition [%]
CCC(C)C(C(=O)Nc1ccc(C(C)=O)cc1)N(C(=O)c1ccccc1)S(=O)(=O)c1ccc([N+](=O)[O-])cc1 (configuration not stated)	28.6
CC(=O)c1ccc(NC(=O)C(CC(C)C)N(C(=O)c2ccccc2)S(=O)(=O)c2ccc(C)cc2)cc1 (configuration not stated)	54
CC(=O)c1ccc(NC(=O)C(Cc2ccccc2)N(C(=O)c2ccccc2)S(=O)(=O)c2ccccc2)cc1 (configuration not stated)	2.18
CC(=O)c1ccc(NC(=O)C2CC(O)CN2S(=O)(=O)c2ccccc2)cc1 (configuration not stated)	40.2
CC(=O)c1ccc(NC(=O)C2CCCN2S(=O)(=O)c2ccccc2)cc1 (configuration not stated)	22.8
CCC(C)C(C(=O)Nc1ccc(C(C)=O)cc1)N(C(=O)c1ccccc1)S(=O)(=O)c1ccccc1 (configuration not stated)	9.71
CC(=O)c1ccc(NC(=O)CN(C(=O)c2ccccc2)S(=O)(=O)c2ccccc2)cc1	40.5
CC(=O)c1ccc(NC(=O)CN(C(=O)c2ccccc2)S(=O)(=O)c2ccc(C)cc2)cc1	17.9
CC(=O)c1ccc(NC(=O)C(CC(C)C)N(C(=O)c2ccccc2)S(=O)(=O)c2ccccc2)cc1 (configuration not stated)	27.7
CC(=O)c1ccc(NC(=O)C(C(C)C)N(C(=O)c2ccccc2)S(=O)(=O)c2ccccc2)cc1 (configuration not stated)	32.1

Test system: not listed separately
Experiment: Antioxidant activity assessed as inhibition of DPPH radical generation at 3 mg/ml after 20 mins under dark condition by UV-Visible spectrophotometric analysis relative to control
Type: functional
Method in brief: as §1

Structure (SMILES)	inhibition [%]
CCC(C)C(C(=O)Nc1ccc(C(C)=O)cc1)N(C(=O)c1ccccc1)S(=O)(=O)c1ccc([N+](=O)[O-])cc1 (configuration not stated)	42.1
CC(=O)c1ccc(NC(=O)C(CC(C)C)N(C(=O)c2ccccc2)S(=O)(=O)c2ccc(C)cc2)cc1 (configuration not stated)	63.1
CC(=O)c1ccc(NC(=O)C(Cc2ccccc2)N(C(=O)c2ccccc2)S(=O)(=O)c2ccccc2)cc1 (configuration not stated)	7.21
CC(=O)c1ccc(NC(=O)C2CC(O)CN2S(=O)(=O)c2ccccc2)cc1 (configuration not stated)	49.8
CC(=O)c1ccc(NC(=O)C2CCCN2S(=O)(=O)c2ccccc2)cc1 (configuration not stated)	29.1
CCC(C)C(C(=O)Nc1ccc(C(C)=O)cc1)N(C(=O)c1ccccc1)S(=O)(=O)c1ccccc1 (configuration not stated)	14.2
CC(=O)c1ccc(NC(=O)CN(C(=O)c2ccccc2)S(=O)(=O)c2ccccc2)cc1	40.7
CC(=O)c1ccc(NC(=O)CN(C(=O)c2ccccc2)S(=O)(=O)c2ccc(C)cc2)cc1	18.2
CC(=O)c1ccc(NC(=O)C(CC(C)C)N(C(=O)c2ccccc2)S(=O)(=O)c2ccccc2)cc1 (configuration not stated)	40.7
CC(=O)c1ccc(NC(=O)C(C(C)C)N(C(=O)c2ccccc2)S(=O)(=O)c2ccccc2)cc1 (configuration not stated)	47.5

Test system: not listed separately
Experiment: Antioxidant activity assessed as inhibition of DPPH radical generation at 4 mg/ml after 20 mins under dark condition by UV-Visible spectrophotometric analysis relative to control
Type: functional
Method in brief: as §1

Structure (SMILES)	inhibition [%]
CCC(C)C(C(=O)Nc1ccc(C(C)=O)cc1)N(C(=O)c1ccccc1)S(=O)(=O)c1ccc([N+](=O)[O-])cc1 (configuration not stated)	48.4
CC(=O)c1ccc(NC(=O)C(CC(C)C)N(C(=O)c2ccccc2)S(=O)(=O)c2ccc(C)cc2)cc1 (configuration not stated)	67.2
CC(=O)c1ccc(NC(=O)C(Cc2ccccc2)N(C(=O)c2ccccc2)S(=O)(=O)c2ccccc2)cc1 (configuration not stated)	9.28
CC(=O)c1ccc(NC(=O)C2CC(O)CN2S(=O)(=O)c2ccccc2)cc1 (configuration not stated)	54.5
CC(=O)c1ccc(NC(=O)C2CCCN2S(=O)(=O)c2ccccc2)cc1 (configuration not stated)	33.4
CCC(C)C(C(=O)Nc1ccc(C(C)=O)cc1)N(C(=O)c1ccccc1)S(=O)(=O)c1ccccc1 (configuration not stated)	15.5
CC(=O)c1ccc(NC(=O)CN(C(=O)c2ccccc2)S(=O)(=O)c2ccccc2)cc1	40.9
CC(=O)c1ccc(NC(=O)CN(C(=O)c2ccccc2)S(=O)(=O)c2ccc(C)cc2)cc1	18.4
CC(=O)c1ccc(NC(=O)C(CC(C)C)N(C(=O)c2ccccc2)S(=O)(=O)c2ccccc2)cc1 (configuration not stated)	46.9
CC(=O)c1ccc(NC(=O)C(C(C)C)N(C(=O)c2ccccc2)S(=O)(=O)c2ccccc2)cc1 (configuration not stated)	52.2

Test system: not listed separately
Experiment: Antioxidant activity assessed as DPPH radical scavenging activity after 20 mins under dark condition by UV-Visible spectrophotometric analysis
Type: functional
Method in brief: as §1

Structure (SMILES)	IC50 [mM]
CCC(C)C(C(=O)Nc1ccc(C(C)=O)cc1)N(C(=O)c1ccccc1)S(=O)(=O)c1ccc([N+](=O)[O-])cc1 (configuration not stated)	50
CC(=O)c1ccc(NC(=O)C(CC(C)C)N(C(=O)c2ccccc2)S(=O)(=O)c2ccc(C)cc2)cc1 (configuration not stated)	11
CC(=O)c1ccc(NC(=O)C(Cc2ccccc2)N(C(=O)c2ccccc2)S(=O)(=O)c2ccccc2)cc1 (configuration not stated)	11
CC(=O)c1ccc(NC(=O)C2CC(O)CN2S(=O)(=O)c2ccccc2)cc1 (configuration not stated)	3.8
CC(=O)c1ccc(NC(=O)C2CCCN2S(=O)(=O)c2ccccc2)cc1 (configuration not stated)	69
CCC(C)C(C(=O)Nc1ccc(C(C)=O)cc1)N(C(=O)c1ccccc1)S(=O)(=O)c1ccccc1 (configuration not stated)	8.6
CC(=O)c1ccc(NC(=O)CN(C(=O)c2ccccc2)S(=O)(=O)c2ccccc2)cc1	32
CC(=O)c1ccc(NC(=O)CN(C(=O)c2ccccc2)S(=O)(=O)c2ccc(C)cc2)cc1	102
CC(=O)c1ccc(NC(=O)C(CC(C)C)N(C(=O)c2ccccc2)S(=O)(=O)c2ccccc2)cc1 (configuration not stated)	3.2
CC(=O)c1ccc(NC(=O)C(C(C)C)N(C(=O)c2ccccc2)S(=O)(=O)c2ccccc2)cc1 (configuration not stated)	13
